Experimental data taken from ChEMBL document CHEMBL2169861, “Synthesis and biological evaluation of novel unsaturated carboxysteroids as human 5α-reductase inhibitors: a legitimate approach” (Eur J Med Chem, 2012).
pIC50: −log10 of the molar value.

Experiments:
[1] = molecular target: T1, 3-oxo-5-alpha-steroid 4-dehydrogenase 2 (Homo sapiens) (UniProt P31213); test: Inhibition of human type-2 5-alpha reductase expressed in HEK293 cells using [3H]-androstenedione as substrate at 10 uM after 30 mins by HPLC analysis; assay type: cell-based
T1 sequence (whole entry): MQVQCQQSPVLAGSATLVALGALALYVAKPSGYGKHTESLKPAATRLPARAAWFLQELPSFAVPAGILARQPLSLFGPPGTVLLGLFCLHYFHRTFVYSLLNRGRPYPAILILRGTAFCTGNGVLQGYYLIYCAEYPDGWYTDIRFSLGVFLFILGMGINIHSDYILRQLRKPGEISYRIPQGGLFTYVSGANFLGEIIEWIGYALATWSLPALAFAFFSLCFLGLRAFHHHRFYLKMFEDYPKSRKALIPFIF
Summary of the method: (§1)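 Lysates of 80% confluent HEK293 cells stably expressing human type I or type II cDNA (pRcCMV), sonicated in 300 mM saccharose, 5 mM Tris-HCl, 0.1 mM EDTA. Final 500 nM androstenedione with [3H]androstenedione, NADPH-regenerating system (0.55 mM NADP, 5 mM glucose-6-phosphate, G6PDH), 2% DMSO; 30 min, 37 °C. Ether-extracted; conversion quantified by radio-HPLC on C8.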

[2] = molecular target: T2, 3-oxo-5-alpha-steroid 4-dehydrogenase 1 (Homo sapiens) (UniProt P18405); test: Inhibition of human type-1 5-alpha reductase expressed in HEK293 cells using [3H]-androstenedione as substrate at 10 uM after 30 mins by HPLC analysis; assay type: cell-based; summary of the method: as §1
T2 sequence (whole entry): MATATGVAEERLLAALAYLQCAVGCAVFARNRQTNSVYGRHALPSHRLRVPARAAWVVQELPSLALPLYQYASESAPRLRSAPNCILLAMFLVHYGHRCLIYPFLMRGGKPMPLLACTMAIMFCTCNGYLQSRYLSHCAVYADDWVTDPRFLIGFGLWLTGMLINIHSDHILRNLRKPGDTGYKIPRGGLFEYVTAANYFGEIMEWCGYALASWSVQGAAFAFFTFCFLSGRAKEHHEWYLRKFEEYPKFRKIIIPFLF

Rattus norvegicus [3] = test: Anti-benign prostatic hyperplasia activity in Wistar rat assessed as reduction of ventral prostate weight gain at 1 mg/kg, po qd for 14 days measured on day 15; assay type: functional, Prostate gland; parameters: scale not given: the % may be the effect or the level left
Summary of the method: (§2)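 Mature male Wistar rats, acclimatised one month, dosed orally once daily for 14 days with suspension in 0.50% carboxymethylcellulose at 5 ml/kg; vehicle controls; 5 rats/group. Killed under ether on day 15, 24 h after last dose; organs dissected free of fat and connective tissue, weighed, expressed per 100 g body weight. Mean ± SEM; one-way ANOVA with Dunnett's test.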

[4] = molecular target: T3, 3-oxo-5-alpha-steroid 4-dehydrogenase 2 (Homo sapiens, UniProt P31213); test: Inhibition of human type-2 5-alpha reductase expressed in HEK293 cells using [3H]-androstenedione as substrate after 30 mins by HPLC analysis; assay type: cell-based; summary of the method: as §1
T3 sequence (P31213 whole entry): T1 sequence (whole entry)

Rattus norvegicus [5] = test: Anti-benign prostatic hyperplasia activity in Wistar rat assessed as reduction of testis weight gain per 100 gram of body weight at 1 mg/kg, po qd for 14 days measured on day 15; assay type: functional; summary of the method: as §2
Rattus norvegicus [6] = test: Anti-benign prostatic hyperplasia activity in Wistar rat assessed as reduction of dorsal prostate weight gain at 1 mg/kg, po qd for 14 days measured on day 15; assay type: functional, Prostate gland; parameters: scale not given: the % may be the effect or the level left; summary of the method: as §2
Rattus norvegicus [7] = test: Toxicity in Wistar rat assessed as mortality at 1 mg/kg, po qd for 14 days measured on day 15; assay type: organism-based; parameters: dose 1 mg/kg, route oral; conditions: in vivo, 336 h
Summary of the method: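 Mature male Wistar rats, acclimatised one month, dosing begun after 9 weeks. Compound suspended in 0.50% carboxymethylcellulose sodium and given orally at 5 ml/kg once daily for 14 days. Vehicle-only control group, 5 animals per group. Mortality recorded over treatment. Rats weighed and killed under ether anaesthesia on day 15, 24 h after the last dose.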

Rattus norvegicus [8] = test: Anti-benign prostatic hyperplasia activity in Wistar rat assessed as reduction of body weight gain at 1 mg/kg, po qd for 14 days measured on day 15; assay type: functional; parameters: scale not given: the % may be the effect or the level left; summary of the method: as §2
[9] = molecular target: T1, 3-oxo-5-alpha-steroid 4-dehydrogenase 2 (Homo sapiens); test: Inhibition of human type-2 5-alpha reductase expressed in HEK293 cells using [3H]-androstenedione as substrate at 2 uM after 30 mins by HPLC analysis; assay type: cell-based; summary of the method: as §1
Rattus norvegicus [10] = test: Anti-benign prostatic hyperplasia activity in Wistar rat assessed as reduction of epididymis weight gain at 1 mg/kg, po qd for 14 days measured on day 15; assay type: functional; parameters: scale not given: the % may be the effect or the level left; summary of the method: as §2
Rattus norvegicus [11] = test: Anti-benign prostatic hyperplasia activity in Wistar rat assessed as reduction of adrenal weight gain per 100 gram of body weight at 1 mg/kg, po qd for 14 days measured on day 15; assay type: functional; summary of the method: as §2
Rattus norvegicus [12] = test: Anti-benign prostatic hyperplasia activity in Wistar rat assessed as reduction of seminal vesicle weight gain per 100 gram of body weight at 1 mg/kg, po qd for 14 days measured on day 15; assay type: functional; summary of the method: as §2
Rattus norvegicus [13] = test: Anti-benign prostatic hyperplasia activity in Wistar rat assessed as reduction of liver weight gain per 100 gram of body weight at 1 mg/kg, po qd for 14 days measured on day 15; assay type: functional; summary of the method: as §2
Rattus norvegicus [14] = test: Anti-benign prostatic hyperplasia activity in Wistar rat assessed as reduction of vas deferens weight gain at 1 mg/kg, po qd for 14 days measured on day 15; assay type: functional; parameters: scale not given: the % may be the effect or the level left; summary of the method: as §2

Structure (SMILES) | inhibition [1] | inhibition [2] | Activity (Rattus norvegicus [3]) | pIC50 [4] | Activity (Rattus norvegicus [5]) | Activity (Rattus norvegicus [6]) | Activity (Rattus norvegicus [7]) | Activity (Rattus norvegicus [8]) | inhibition [9] | Activity (Rattus norvegicus [10]) | Activity (Rattus norvegicus [11]) | Activity (Rattus norvegicus [12]) | Activity (Rattus norvegicus [13]) | Activity (Rattus norvegicus [14])
C[C@]12CCC(C#N)=CC1=CC[C@@H]1[C@@H]2CC[C@@]2(C)[C@H]1CCC(=O)N2CCC#N | 9.9% | 0% |  |  |  |  |  |  |  |  |  |  |  | 
C[C@]12CC[C@H]3[C@@H](CC=C4C=C(C#N)CC[C@@H]43)[C@@H]1CCC2=O | 1.2% | 0% |  |  |  |  |  |  |  |  |  |  |  | 
CC(=O)N1C(=O)CC[C@H]2[C@@H]3CC=C4C=C(C#N)CC[C@]4(C)[C@H]3CC[C@@]21C | 23.2% | 2.2% |  |  |  |  |  |  |  |  |  |  |  | 
C=CCN1C(=O)CC[C@H]2[C@@H]3CC=C4C=C(C(=O)O)CC[C@]4(C)[C@H]3CC[C@@]21C | 100% | 0.4% | 35.34% | 7.14 | 1094.935 mg | 31.25% | Non-toxic | 7.518% | 99.7% | 24.75% | 17.967 mg | 149.399 mg | 3.168 g | 27.89%
C[C@]12CC[C@H]3[C@@H](CC=C4C=C(C(=O)O)CC[C@@H]43)[C@@H]1CCC2=O | 100% | 82.1% | 22.56% | 6.67 | 926.533 mg | 15.62% | Non-toxic | 22.992% | 89.5% | 29.88% | 15.019 mg | 167.37 mg | 3.078 g | 34.8%
CCOC(=O)CCN1C(=O)CC[C@H]2[C@@H]3CC=C4C=C(C(=O)O)CC[C@]4(C)[C@H]3CC[C@@]21C | 100% | 8.5% | 33.86% | 7.58 | 1075.498 mg | 28.75% | Non-toxic | 15.618% | 100% | 25.41% | 17.522 mg | 136.605 mg | 3.542 g | 37.55%
CC(C)(C)NC(=O)[C@H]1CC[C@H]2[C@@H]3CC[C@H]4NC(=O)C=C[C@]4(C)[C@H]3CC[C@]12C [FINASTERIDE] |  |  | 44.76% | 7.52 | 1058.022 mg | 45.32% | Non-toxic | 8.032% |  | 14.4% | 16.575 mg | 105.51 mg | 3.5097 g | 14.45%
CN1C(=O)CC[C@H]2[C@@H]3CC=C4C=C(C(=O)O)CC[C@]4(C)[C@H]3CC[C@@]21C | 100% | 18.9% | 39.5% | 7.27 | 956.392 mg | 39.96% | Non-toxic | 6.517% | 99% | 31.75% | 12.464 mg | 126.262 mg | 3.224 g | 29.36%
C=CCN1C(=O)CC[C@H]2[C@@H]3CC=C4C=C(C#N)CC[C@]4(C)[C@H]3CC[C@@]21C | 3.3% | 20.8% |  |  |  |  |  |  |  |  |  |  |  | 
CCN1C(=O)CC[C@H]2[C@@H]3CC=C4C=C(C(=O)O)CC[C@]4(C)[C@H]3CC[C@@]21C | 100% | 32.3% | 39.35% | 7.66 | 1128.214 mg | 28.37% | Non-toxic | 5.409% | 100% | 17.25% | 15.574 mg | 151.015 mg | 2.91 g | 19.32%
C[C@]12CCC(C(=O)O)=CC1=CC[C@@H]1[C@@H]2CC[C@]2(C)NC(=O)CC[C@@H]12 | 62.9% | 0% | 27.33% |  | 993.729 mg | 46.5% | Non-toxic | 8.323% |  | 13.98% | 13.973 mg | 186.102 mg | 2.713 g | 26.33%

Second part, led by results:

inhibition [1] | inhibition [2] | Structure (SMILES) | Activity (Rattus norvegicus [3]) | pIC50 [4] | Activity (Rattus norvegicus [5]) | Activity (Rattus norvegicus [6]) | Activity (Rattus norvegicus [7]) | Activity (Rattus norvegicus [8]) | inhibition [9] | Activity (Rattus norvegicus [10]) | Activity (Rattus norvegicus [11]) | Activity (Rattus norvegicus [12]) | Activity (Rattus norvegicus [13]) | Activity (Rattus norvegicus [14])
11.4% | 0% | C[C@]12CCC(C#N)=CC1=CC[C@@H]1[C@@H]2CC[C@@]2(C)[C@H]1CCC(=O)N2C(=O)c1ccccc1 |  |  |  |  |  |  |  |  |  |  |  | 
9.9% | 27.6% | C[C@]12CCC(C#N)=CC1=CC[C@@H]1[C@@H]2CC[C@]2(C)NC(=O)CC[C@@H]12 |  |  |  |  |  |  |  |  |  |  |  | 
45.6% | 34.5% | C[C@]12CCC(Br)=CC1=CC[C@@H]1[C@@H]2CC[C@]2(C)NC(=O)CC[C@@H]12 |  |  |  |  |  |  |  |  |  |  |  | 
34.7% | 0% | C[C@]12CCC(C#N)=CC1=CC[C@@H]1[C@@H]2CC[C@@]2(C)[C@H]1CCC(=O)N2Cc1ccccc1 |  |  |  |  |  |  |  |  |  |  |  | 
48.9% | 56.1% | CCN1C(=O)CC[C@H]2[C@@H]3CC=C4C=C(C#N)CC[C@]4(C)[C@H]3CC[C@@]21C |  |  |  |  |  |  |  |  |  |  |  | 
